Test results: PMC4339462 (Bioorganic & medicinal chemistry, 2015)
Where a name gives a salt, the structure may show the parent alone.

Experiments:
MPG [1] = target: T1, MPG (Homo sapiens, UniProt P29372); experiment: Gel-based MPG activity assay in whole cell extracts; assay type: biochemical; settings: 0–300 µM compound
[2] = system: apurinic/apyrimidinic endonuclease 1 (APE1); experiment: Gel-based APE1 activity assay; assay type: biochemical; settings: 0, 20 and 40 µM
Method in brief: (§1)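 Purified recombinant APE1 pre-incubated with test compound for 10 min at room temperature. Then reacted with a ³²P-labelled duplex oligonucleotide carrying a THF abasic-site analogue for 10 min at 37°C. Products resolved on denaturing 20% polyacrylamide/7 M urea gels at 60°C; band intensities quantified from X-ray film.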

[3] = system: 8-oxoguanine DNA glycosylase (OGG1); experiment: Gel-based OGG1 activity assay; assay type: biochemical; settings: 0, 20 and 40 µM; not dose-dependent
Method in brief: as §1, with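 “OGG1” for “APE1”, “³²P-labelled 8-oxo-dG-containing” for “³²P-labelled”, “oligonucleotide” for “oligonucleotide carrying a THF abasic-site analogue”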

APE1 = settings: high throughput screening; ref Pubchem Bioassay AID 485314 and 2517; cited from earlier work
A549 cells = experiment: MTT assay; assay type: cell-based, human; settings: A549, concentrations used in the repair assay, 72 h
MPG [4] = target: T1, MPG; experiment: SPR inhibition of hMPG binding to εA-containing substrate DNA; settings: 40 µM morin hydrate
Method in brief: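 SPR with biotinylated εA-containing 50-mer oligonucleotide immobilised on a streptavidin C1 chip. Injections of 30 nM purified human MPG pre-mixed with test compound (0, 5, 10, 20, 40 µM), 60 s each. Binding taken as background-subtracted RU. Percent inhibition calculated as the decrease in RU versus DMSO.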

repair of εA = experiment: Plasmid-based in-cell repair assay, εA-containing M13mp18 plasmid; design: species or system human
Method in brief: (§2)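 Lesion (εA or 8-oxo-dG) was placed at the EcoRI site of M13mp18. A phosphorylated lesion primer was annealed to ssDNA, extended with T7 polymerase, ligated with T4 ligase, supercoiled and purified. A549 and HeLa cells (DMEM, 10% FBS, 1% antibiotic) were transfected with 0, 200 or 300 µM test compound. Recovered plasmids were cut with EcoRI (lesion site) and SacI (internal control), and repair was scored by plaque formation.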

[5] = system: undamaged (control) oligonucleotide; experiment: SPR binding of compounds to immobilized undamaged; settings: 15 µM compound
Method in brief: (§3)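 Biacore T100 SPR. Biotinylated 50-mer oligonucleotide, undamaged or εA-containing, immobilised on a streptavidin-coated C1 chip. Test compound injected at 15 µM in 10 mM HEPES-KOH pH 7.6, 90 mM KCl, 0.05% surfactant P20, at 7°C. Binding read as background-subtracted RU over 60 s injections.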

[6] = system: εA-containing oligonucleotide; experiment: SPR binding of compounds to immobilized εA-containing oligonucleotide; settings: 15 µM compound
Method in brief: as §3

repair of 8-oxo-dG = experiment: Plasmid-based in-cell repair assay, 8-oxo-dG-containing M13mp18 plasmid; design: species or system human
Method in brief: as §2

DNA polymerase β = settings: high throughput screening; ref Pubchem Bioassay AID 485314 and 2517; cited from earlier work
HeLa cells = experiment: MTT assay; assay type: cell-based, human; settings: concentrations used in the repair assay, 72 h

T1 sequence (P29372 18-298): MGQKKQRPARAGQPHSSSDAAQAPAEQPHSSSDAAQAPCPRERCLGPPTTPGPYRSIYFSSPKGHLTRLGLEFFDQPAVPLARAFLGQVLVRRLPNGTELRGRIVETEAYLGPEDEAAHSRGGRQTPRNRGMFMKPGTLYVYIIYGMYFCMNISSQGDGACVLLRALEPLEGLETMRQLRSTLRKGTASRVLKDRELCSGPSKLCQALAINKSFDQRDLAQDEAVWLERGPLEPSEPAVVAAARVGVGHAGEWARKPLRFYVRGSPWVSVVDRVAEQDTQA

Compound: O.O=c1c(O)c(-c2ccc(O)cc2O)oc2cc(O)cc(O)c12 [morin hydrate]
- MPG activity in whole cell extract (MPG [1]; A549 extract): inhibited
- MPG activity in whole cell extract (MPG [1]; HeLa extract): inhibited
- effect on the activity of APE1 [2]: no effect
- effect on OGG1 activity [3]: some promiscuous inhibition
- inhibition of APE1 (APE1): inhibit
- toxicity (cell survival) (A549 cells): not toxic
- inhibition of MPG DNA binding (MPG [4]): Complete inhibition
- reduction in repair (repair of εA; 300 µM morin hydrate, A549 and HeLa cells): 50–60%
- repair of εA in live cells (repair of εA; A549 cells, 0, 200, 300 µM): inhibited
- repair of εA in live cells (repair of εA; HeLa cells, 0, 200, 300 µM): inhibited
- IC50 (repair of εA; Homo sapiens, read-out: IC50 of MPG inhibition in live cells and in extracts): 100 to 300 µM
- affinity for unmodified (control) DNA [5]: no detectable affinity
- affinity for εA-containing DNA [6]: no detectable affinity
- repair of 8-oxo-dG in live cells (repair of 8-oxo-dG; A549 cells, 0, 200, 300 µM): unaffected
- repair of 8-oxo-dG in live cells (repair of 8-oxo-dG; HeLa cells, 0, 200, 300 µM): unaffected
- inhibition of DNA polymerase β (DNA polymerase β): inhibit
- toxicity (cell survival) (HeLa cells): not toxic

Compound: O=c1c(O)c(-c2ccc(O)c(O)c2)oc2cc(O)cc(O)c12 [Quercetin]
- MPG activity in whole cell extract (MPG [1]; HeLa extract): did not have an effect

Compound: O=C1c2c(O)ccc(O)c2C(=O)c2c(NCCNCCO)ccc(NCCNCCO)c21 [mitoxantrone dihydrochloride]
- affinity for unmodified (control) DNA [5]: demonstrated affinity for DNA
- affinity for εA-containing DNA [6]: demonstrated affinity for DNA

Compound: Cc1cc2c(C(C)C)c(O)c(O)c(C=O)c2c(O)c1-c1c(C)cc2c(C(C)C)c(O)c(O)c(C=O)c2c1O [gossypol]
- affinity for unmodified (control) DNA [5]: demonstrated affinity for DNA
- affinity for εA-containing DNA [6]: demonstrated affinity for DNA
